According to publication PMC4306518 (Journal of Medicinal Chemistry, 2014):
Read-outs that look alike come from different tables or passages of the source.

Columns and labels:
[1] = molecular target: T1, bsNOS (Bacillus subtilis, UniProt O34453); assay: Imidazole displacement assay, spectral binding constant
T1 sequence (O34453 1-363): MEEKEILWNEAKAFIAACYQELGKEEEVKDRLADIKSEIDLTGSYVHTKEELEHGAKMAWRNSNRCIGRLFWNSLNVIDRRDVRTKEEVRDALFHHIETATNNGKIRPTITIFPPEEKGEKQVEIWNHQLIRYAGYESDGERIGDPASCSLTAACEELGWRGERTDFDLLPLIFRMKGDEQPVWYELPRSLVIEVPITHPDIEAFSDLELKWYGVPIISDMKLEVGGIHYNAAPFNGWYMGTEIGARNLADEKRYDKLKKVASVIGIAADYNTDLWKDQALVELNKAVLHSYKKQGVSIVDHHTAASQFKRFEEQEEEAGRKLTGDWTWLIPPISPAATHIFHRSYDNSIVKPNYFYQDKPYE

[2] = tested on: B. subtilis; assay: Effect of acriflavine and NOS inhibitors on B. subtilis survival; type: cell-based, Bacillus subtilis
How it was run: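 WT (ATCC 23857) and Δnos B. subtilis grown separately to OD600 ≈ 1.0, diluted to OD600 0.6 in LB, then brought up in M9 minimal medium with or without test compound (500 μM final) and/or acriflavine (800 μM final). Treated 30 min at 30 °C, serially diluted in M9, plated on LB agar + 0.5% glucose, 37 °C overnight. CFU counted; % survival relative to untreated cells; ≥3 replicates, mean ± SEM, Student's t test.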

[3] = molecular target: rat nNOS (Rattus norvegicus, UniProt P29476); assay: Ki with mammalian NOS isoforms: nNOS; type: biochemical; settings: 6 compared to 2
[4] = molecular target: T1, bsNOS; settings: read-out: imidazole KD bsNOS; used to calculate KS; cited from earlier work
[5] = molecular target: iNOS (Homo sapiens, UniProt P35228); settings: read-out: imidazole KD iNOS; used to calculate KS; cited from earlier work
[6] = KS bsNOS (+H4B), presence of 50 μM H4B
[7] = KS bsNOS (−H4B), absence of H4B

rat nNOS, sequence (P29476 whole entry, canonical isoform): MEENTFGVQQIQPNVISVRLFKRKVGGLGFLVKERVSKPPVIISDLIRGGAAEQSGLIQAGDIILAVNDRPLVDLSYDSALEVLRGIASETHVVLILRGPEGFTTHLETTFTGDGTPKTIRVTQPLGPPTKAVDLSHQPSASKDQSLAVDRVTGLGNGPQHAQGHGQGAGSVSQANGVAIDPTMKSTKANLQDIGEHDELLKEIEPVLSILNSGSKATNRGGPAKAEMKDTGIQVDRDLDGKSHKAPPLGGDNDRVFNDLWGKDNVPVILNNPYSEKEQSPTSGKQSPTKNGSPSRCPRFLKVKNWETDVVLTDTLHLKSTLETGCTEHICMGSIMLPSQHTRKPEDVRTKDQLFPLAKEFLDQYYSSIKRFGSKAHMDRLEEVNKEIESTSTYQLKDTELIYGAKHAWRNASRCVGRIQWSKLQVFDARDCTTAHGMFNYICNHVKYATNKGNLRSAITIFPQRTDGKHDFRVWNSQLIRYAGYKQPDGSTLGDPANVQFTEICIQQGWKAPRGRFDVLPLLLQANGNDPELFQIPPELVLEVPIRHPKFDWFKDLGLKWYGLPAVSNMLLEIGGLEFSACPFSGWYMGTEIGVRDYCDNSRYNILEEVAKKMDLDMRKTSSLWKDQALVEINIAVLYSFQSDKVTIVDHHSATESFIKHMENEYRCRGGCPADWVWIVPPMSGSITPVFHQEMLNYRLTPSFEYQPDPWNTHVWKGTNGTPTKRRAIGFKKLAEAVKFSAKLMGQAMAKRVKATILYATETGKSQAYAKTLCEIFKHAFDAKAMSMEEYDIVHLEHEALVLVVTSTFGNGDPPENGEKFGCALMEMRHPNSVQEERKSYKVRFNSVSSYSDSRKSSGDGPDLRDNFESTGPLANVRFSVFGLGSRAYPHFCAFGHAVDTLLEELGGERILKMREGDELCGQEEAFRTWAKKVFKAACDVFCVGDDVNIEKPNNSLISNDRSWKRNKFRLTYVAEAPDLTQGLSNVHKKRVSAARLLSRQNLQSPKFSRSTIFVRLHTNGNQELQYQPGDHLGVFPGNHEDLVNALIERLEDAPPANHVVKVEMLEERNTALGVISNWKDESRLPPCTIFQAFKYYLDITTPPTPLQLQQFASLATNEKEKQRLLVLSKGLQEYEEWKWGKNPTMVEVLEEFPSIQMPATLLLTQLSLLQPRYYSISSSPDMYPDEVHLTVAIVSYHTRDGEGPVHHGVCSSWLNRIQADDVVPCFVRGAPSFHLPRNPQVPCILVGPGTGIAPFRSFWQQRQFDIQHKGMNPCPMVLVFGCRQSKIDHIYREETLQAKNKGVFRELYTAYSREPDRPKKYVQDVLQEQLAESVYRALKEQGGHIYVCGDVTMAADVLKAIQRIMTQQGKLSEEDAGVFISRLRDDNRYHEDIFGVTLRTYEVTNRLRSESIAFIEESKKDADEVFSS
iNOS, sequence (P35228 74-504 limits assumed): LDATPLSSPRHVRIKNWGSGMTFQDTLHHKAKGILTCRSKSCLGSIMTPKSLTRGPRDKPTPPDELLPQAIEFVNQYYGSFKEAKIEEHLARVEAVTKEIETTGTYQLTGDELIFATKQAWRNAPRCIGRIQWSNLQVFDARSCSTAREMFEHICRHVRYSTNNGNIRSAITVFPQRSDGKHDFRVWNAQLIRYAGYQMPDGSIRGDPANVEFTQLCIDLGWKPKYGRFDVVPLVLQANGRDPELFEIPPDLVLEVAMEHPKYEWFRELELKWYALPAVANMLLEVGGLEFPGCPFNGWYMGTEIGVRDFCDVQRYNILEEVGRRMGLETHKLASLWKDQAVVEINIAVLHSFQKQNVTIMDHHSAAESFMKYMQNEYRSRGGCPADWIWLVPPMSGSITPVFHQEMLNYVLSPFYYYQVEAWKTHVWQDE

| Compound | Kd [1, 6] [µM] | Kd [1, 7] [µM] | other results |
| --- | --- | --- | --- |
| NC(=NCCCC(N)C(=O)O)NO [N-ω-hydroxy-L-arginine (L-NNA), N-ω-hydroxy-L-arginine, reference compound] | 1.9 ± 0.1 |  |  |
| Cc1cc(N)nc(CCc2cc(N)cc(CCc3cc(C)cc(N)n3)c2)c1 [compound 1] | 1.9 ± 0.1 | 0.91 ± 0.08 | fold difference in binding (KS) to bsNOS in presence vs absence of H4B ([1]; 50 μM H4B vs no H4B): 2 fold |
| Cc1cc(N)nc(CCc2cc(CN)cc(CCc3ccc4cc[nH]c4n3)c2)c1 [compound 6, 6-(3-(2-(1H-Pyrrolo[2,3-b]pyridin-6-yl)ethyl)-5-(aminomethyl)phenethyl)-4-methylpyridin-2-amine] | 12 ± 4 | 10 ± 2 | fold decrease of potency toward nNOS compared to 2 [3]: > 4 fold |
| c1c[nH]cn1 [imidazole] |  |  | Kd [4]: 384 µM; Kd [5]: 158 µM |
| acriflavine [reference compound] |  |  | bacterial growth, % of control ([2]; ACR alone (800 μM), 30 min): 23% |

Second part, led by results:

| Kd [1, 6] [µM] | Kd [1, 7] [µM] | Compound | other results |
| --- | --- | --- | --- |
| 47 ± 2 | 15 ± 3 | Cc1cc(N)nc(CCc2cc(CN)cc(CCc3cc(C)cc(N)n3)c2)c1 [compound 2] | bacterial growth inhibition (in words) ([2]; B. subtilis): good inhibitor of bacterial growth |
| 19 ± 1 | 16 ± 1 | Cc1cc(N)nc(CCc2cc(CCCN)cc(CCc3cc(C)cc(N)n3)c2)c1 [compound 3] |  |
| 19 ± 2 | 12 ± 1 | CNc1cc(C)cc(CCc2cc(C#N)cc(CCc3cc(C)cc(N)n3)c2)n1 [compound 4, 3-(2-(6-Amino-4-methylpyridin-2-yl)ethyl)-5-(2-(4-methyl-6-(methylamino)pyridin-2-yl)ethyl)benzonitrile] |  |
